Experimental data: ChEMBL document CHEMBL3603837, “Indole Glucocorticoid Receptor Antagonists Active in a Model of Dyslipidemia Act via a Unique Association with an Agonist Binding Site” (J Med Chem, 2015)
Active and inactive are the calls of the source. The calls are words filed in the database; no cut-off is given here.

Experiments:
[1] = molecular target: T1, Glucocorticoid receptor (Homo sapiens) (UniProt P04150); experiment: Displacement of [3H]-dexamethasone from human glucocorticoid receptor expressed in HEK293 cells at 10 uM by scintillation counting based radioligand competition binding assay; format: cell-based
T1 sequence (whole entry): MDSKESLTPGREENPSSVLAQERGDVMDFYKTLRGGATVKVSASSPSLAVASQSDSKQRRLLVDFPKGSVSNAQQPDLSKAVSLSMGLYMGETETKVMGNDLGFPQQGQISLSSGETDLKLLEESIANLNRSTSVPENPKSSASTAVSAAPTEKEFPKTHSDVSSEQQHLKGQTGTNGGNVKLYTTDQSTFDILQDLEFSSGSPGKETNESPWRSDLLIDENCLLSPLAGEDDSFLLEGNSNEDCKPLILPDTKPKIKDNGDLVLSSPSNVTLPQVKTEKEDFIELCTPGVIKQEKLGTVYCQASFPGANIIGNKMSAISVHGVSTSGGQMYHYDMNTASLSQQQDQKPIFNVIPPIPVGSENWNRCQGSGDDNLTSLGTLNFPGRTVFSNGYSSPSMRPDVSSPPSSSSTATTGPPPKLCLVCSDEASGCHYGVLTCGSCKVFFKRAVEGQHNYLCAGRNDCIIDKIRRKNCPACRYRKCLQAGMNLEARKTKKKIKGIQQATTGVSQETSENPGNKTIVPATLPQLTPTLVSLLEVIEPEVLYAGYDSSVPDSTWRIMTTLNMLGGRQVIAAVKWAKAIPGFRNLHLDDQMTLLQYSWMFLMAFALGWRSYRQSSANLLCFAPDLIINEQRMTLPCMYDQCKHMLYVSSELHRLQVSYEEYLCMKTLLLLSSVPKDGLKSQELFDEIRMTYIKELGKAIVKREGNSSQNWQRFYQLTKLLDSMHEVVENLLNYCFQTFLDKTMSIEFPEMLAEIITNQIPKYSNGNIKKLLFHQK
Method in brief: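 Competition binding with 0.3 nM [3H]-dexamethasone and 20 μg 293-GR lysate per well; nonspecific binding defined with 0.5 μM dexamethasone. Incubated overnight at 4 °C, free ligand removed with charcoal–dextran, then scintillation counting. Percent inhibition at 10 μM was calculated.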

[2] = molecular target: T2, Estrogen receptor (Homo sapiens) (UniProt P03372); experiment: Binding affinity to human estrogen receptor expressed in HEK293 cells by scintillation counting based radioligand competition binding assay; format: cell-based
T2 sequence (whole entry): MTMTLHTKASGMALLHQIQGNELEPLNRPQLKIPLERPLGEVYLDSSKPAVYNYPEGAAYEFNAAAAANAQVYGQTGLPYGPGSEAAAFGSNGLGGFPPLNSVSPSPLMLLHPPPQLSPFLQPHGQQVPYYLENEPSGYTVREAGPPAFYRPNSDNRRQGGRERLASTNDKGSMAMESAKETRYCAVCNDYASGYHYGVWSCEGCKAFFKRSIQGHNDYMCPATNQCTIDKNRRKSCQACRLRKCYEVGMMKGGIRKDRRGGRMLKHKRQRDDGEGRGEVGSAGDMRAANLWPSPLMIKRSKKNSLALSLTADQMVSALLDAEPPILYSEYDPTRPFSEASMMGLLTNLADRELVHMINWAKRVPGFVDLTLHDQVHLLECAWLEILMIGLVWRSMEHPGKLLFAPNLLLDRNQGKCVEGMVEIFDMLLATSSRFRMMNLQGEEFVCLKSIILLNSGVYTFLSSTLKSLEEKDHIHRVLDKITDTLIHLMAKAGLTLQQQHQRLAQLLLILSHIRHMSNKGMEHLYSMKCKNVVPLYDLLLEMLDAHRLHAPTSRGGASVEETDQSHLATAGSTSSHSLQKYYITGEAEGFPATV

Syrian golden hamster [3] = experiment: Reduction in LDL level in high fat and high cholesterol diet fed Syrian golden hamster at 30 mg/kg, po qd for 14 days; format: functional; details: Mesocricetus auratus, 336 h
Method in brief: (§1)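 Groups of Syrian golden hamsters (n = 6) kept on a high fat, high cholesterol diet for 14 days, dosed orally at 30 mg/kg once daily. Plasma HDL and LDL compared against untreated HFHC controls; mean with standard errors.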

Syrian golden hamster [4] = experiment: Increase in HDL level in high fat and high cholesterol diet fed Syrian golden hamster at 30 mg/kg, po qd for 14 days; format: functional, Mesocricetus auratus; method in brief: as §1
[5] = molecular target: T3, Mineralocorticoid receptor (Homo sapiens, UniProt P08235); experiment: biochemical
T3 sequence (P08235 whole entry): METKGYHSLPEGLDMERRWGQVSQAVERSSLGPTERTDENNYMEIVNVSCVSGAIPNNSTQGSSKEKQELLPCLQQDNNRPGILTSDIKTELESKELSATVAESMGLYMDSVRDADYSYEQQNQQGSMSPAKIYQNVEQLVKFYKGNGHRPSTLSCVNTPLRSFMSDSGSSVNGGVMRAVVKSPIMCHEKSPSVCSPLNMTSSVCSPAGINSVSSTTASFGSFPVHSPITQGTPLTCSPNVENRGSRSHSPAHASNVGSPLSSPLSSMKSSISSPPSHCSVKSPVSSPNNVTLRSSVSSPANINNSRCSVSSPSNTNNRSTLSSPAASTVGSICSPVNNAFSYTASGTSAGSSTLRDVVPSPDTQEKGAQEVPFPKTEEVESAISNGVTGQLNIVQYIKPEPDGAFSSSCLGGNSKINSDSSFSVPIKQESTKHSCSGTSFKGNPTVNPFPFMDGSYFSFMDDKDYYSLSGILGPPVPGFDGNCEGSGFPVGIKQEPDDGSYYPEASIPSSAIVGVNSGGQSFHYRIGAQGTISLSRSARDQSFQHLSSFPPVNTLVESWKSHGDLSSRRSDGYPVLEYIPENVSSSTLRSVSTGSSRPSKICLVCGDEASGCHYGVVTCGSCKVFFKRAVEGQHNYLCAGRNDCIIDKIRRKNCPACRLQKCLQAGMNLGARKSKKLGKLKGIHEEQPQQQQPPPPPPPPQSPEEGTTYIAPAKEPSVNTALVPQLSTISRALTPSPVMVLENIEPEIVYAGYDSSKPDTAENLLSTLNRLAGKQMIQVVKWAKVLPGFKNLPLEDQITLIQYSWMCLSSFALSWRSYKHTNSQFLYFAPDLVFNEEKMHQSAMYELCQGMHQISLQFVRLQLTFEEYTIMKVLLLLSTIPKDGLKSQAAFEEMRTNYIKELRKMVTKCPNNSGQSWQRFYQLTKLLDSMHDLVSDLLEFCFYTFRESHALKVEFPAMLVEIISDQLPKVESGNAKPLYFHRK

Androgen receptor = molecular target: T4, Androgen receptor (Homo sapiens, UniProt P10275); experiment: biochemical
T4 sequence (P10275 whole entry): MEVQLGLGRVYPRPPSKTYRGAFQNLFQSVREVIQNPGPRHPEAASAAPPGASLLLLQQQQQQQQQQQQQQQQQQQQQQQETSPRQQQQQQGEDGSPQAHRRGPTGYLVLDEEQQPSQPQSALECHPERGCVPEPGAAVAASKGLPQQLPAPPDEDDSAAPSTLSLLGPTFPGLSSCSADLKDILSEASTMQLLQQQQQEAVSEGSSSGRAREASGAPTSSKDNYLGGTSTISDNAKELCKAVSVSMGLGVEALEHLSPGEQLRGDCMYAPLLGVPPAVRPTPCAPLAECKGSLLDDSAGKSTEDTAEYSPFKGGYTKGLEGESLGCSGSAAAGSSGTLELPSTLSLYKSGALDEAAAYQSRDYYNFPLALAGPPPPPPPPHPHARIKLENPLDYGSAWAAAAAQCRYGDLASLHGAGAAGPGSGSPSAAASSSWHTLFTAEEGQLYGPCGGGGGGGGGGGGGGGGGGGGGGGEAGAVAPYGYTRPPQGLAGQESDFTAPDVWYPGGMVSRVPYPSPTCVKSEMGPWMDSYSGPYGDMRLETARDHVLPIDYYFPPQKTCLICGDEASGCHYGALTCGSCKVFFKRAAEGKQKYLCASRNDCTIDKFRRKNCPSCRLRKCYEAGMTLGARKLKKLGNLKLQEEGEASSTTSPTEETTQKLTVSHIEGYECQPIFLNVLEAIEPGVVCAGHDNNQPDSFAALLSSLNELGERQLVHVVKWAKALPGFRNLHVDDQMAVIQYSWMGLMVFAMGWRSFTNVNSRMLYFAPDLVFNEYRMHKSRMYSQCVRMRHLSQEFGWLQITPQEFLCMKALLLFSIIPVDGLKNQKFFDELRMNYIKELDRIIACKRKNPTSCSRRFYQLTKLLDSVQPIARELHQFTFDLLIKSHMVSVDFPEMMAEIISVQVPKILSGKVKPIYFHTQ

| Compound | Activity [1] | Activity [2] | Ki [5] | Ki (Androgen receptor) | inhibition in vivo at 30 mg/kg (Syrian golden hamster [3]) | Activity (Syrian golden hamster [4]) |
| --- | --- | --- | --- | --- | --- | --- |
| COc1cc(F)ccc1-c1c(CN(C)Cc2ccccc2)[nH]c2c([N+](=O)[O-])cc(C(C)C)cc12 | inactive | inactive | – | – | – | – |
| CC#C[C@]1(O)CC[C@H]2[C@@H]3CCC4=CC(=O)CCC4=C3[C@@H](c3ccc(N(C)C)cc3)C[C@@]21C [MIFEPRISTONE] | – | inactive | – | – | 43% | 35% |
| COc1ccc(F)cc1-c1c[nH]c2c(NC(C)=O)cccc12 | – | inactive | 6.53 µM | 6.12 µM | – | – |

Further lines, with some results ahead:

| Activity [1] | Activity [2] | Ki [5] | Ki (Androgen receptor) | Compound | inhibition in vivo at 30 mg/kg (Syrian golden hamster [3]) | Activity (Syrian golden hamster [4]) |
| --- | --- | --- | --- | --- | --- | --- |
| inactive | inactive | – | – | Cc1[nH]c2ccccc2c1-c1ccccc1 | – | – |
| – | inactive | – | – | COc1ccc(-c2c[nH]c3c(NS(C)(=O)=O)cccc23)cc1F | – | – |
